Assays:
[1] = target: T1, Estrogen receptor (Rattus norvegicus) (UniProt P06211+Q62986); assay: Estrogenic activity as percent gain in rat uterine weight at 10 mg/kg/day; type: functional, organism-based
Summary of the method: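 Immature female rats were dosed orally once daily on days 28–30 of age at 10 mg/kg, with a vehicle-only control group. At autopsy on day 31, 24 h after the last dose, vaginal opening and vaginal-smear cornification were scored, and the blotted uterus was weighed fresh. Uterine gain was expressed as percent of vehicle control, as mean ± SEM of at least six observations per group.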

[2] = target: T1, Estrogen receptor (Rattus norvegicus)
[3] = target: T1, Estrogen receptor (Rattus norvegicus); assay: Estrogenic activity in rat uterine weight assay; type: functional
Rattus norvegicus = species: Rattus norvegicus; assay: Percent inhibition of ethynylestradiol-induced uterine weight gain in ovariectomized immature rats; set-up: concentration or dose not given beside the values; details: concentration not given here
[4] = target: T1, Estrogen receptor (Rattus norvegicus); assay: Relative binding affinity for immature rat cytosolic estrogen receptor; type: protein assay
Summary of the method: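 Rat uterine cytosol receptor (20–21-day-old animals, pH 7.4 Tris-EDTA buffer) was incubated in triplicate for 18 h at 4 °C with fixed [3H]-estradiol and graded competitor concentrations, with DMF ≤5% final. Bound ligand was separated with dextran-coated charcoal and counted. Percent bound versus log concentration was plotted, and the 50%-inhibition concentration was compared with that of estradiol to give RBA.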

| Gain [1] [%] | Weight [2] [mg] | Weight [3] [mg] | inhibition (Rattus norvegicus) [%] | RBA [4] [%] | SMILES |
| --- | --- | --- | --- | --- | --- |
| 8.57 | 73 | 19 | 6.41 | < 0.001 | COc1ccc2c(c1)CCC(C1CC[C@H](OC(C)=O)[C@@]1(C)CC(=O)NCCc1ccccc1)C2 (stereo not given in full) |
| 133 | 70.9 | 40.7 | 22.1 | < 0.001 | CCCCNC(=O)C[C@@]1(C)C(C2CCc3cc(OC)ccc3C2)CC[C@@H]1OC(C)=O (stereo not given in full) |
| 422 | 83.6 | 74.3 | 10 | < 0.001 | COc1ccc2c(c1)CCC(C1CC[C@H](OC(C)=O)[C@@]1(C)CC(=O)NCCCc1ccccc1)C2 (stereo not given in full) |
| 2.91 | 69 | 18 | 11.5 | < 0.001 | COc1ccc2c(c1)CCC(C1CC[C@H](OC(C)=O)[C@@]1(C)CC(=O)Nc1ccccc1)C2 (stereo not given in full) |
| 428 | 86 | 84.9 | 15.6 | < 0.001 | COc1cccc(NC(=O)C[C@@]2(C)C(C3CCc4cc(OC)ccc4C3)CC[C@@H]2OC(C)=O)c1 (stereo not given in full) |
| 6.63 | 67.2 | 18.7 | 26.1 | < 0.001 | CCCNC(=O)C[C@@]1(C)C(C2CCc3cc(OC)ccc3C2)CC[C@@H]1OC(C)=O (stereo not given in full) |
| 35.2 | 75.3 | 23.7 | 17.2 | < 0.001 | CCCCCNC(=O)C[C@@]1(C)C(C2CCc3cc(OC)ccc3C2)CC[C@@H]1OC(C)=O (stereo not given in full) |
| 282 | 77.5 | 70.7 | 20.2 | < 0.001 | COc1ccc(NC(=O)C[C@@]2(C)C(C3CCc4cc(OC)ccc4C3)CC[C@@H]2OC(C)=O)cc1 (stereo not given in full) |
| 412 | 90 | 82.4 | 11.7 | < 0.001 | CCCCCCCCCCCCNC(=O)C[C@@]1(C)C(C2CCc3cc(OC)ccc3C2)CC[C@@H]1OC(C)=O (stereo not given in full) |
| 441 | 95.9 | 87 | 5.98 | < 0.001 | CCCCCCCCNC(=O)C[C@@]1(C)C(C2CCc3cc(OC)ccc3C2)CC[C@@H]1OC(C)=O (stereo not given in full) |
| 362 | 87.7 | 74.4 | 14 | < 0.001 | COc1ccc2c(c1)CCC(C1CC[C@H](OC(C)=O)[C@@]1(C)CC(=O)NCc1ccccc1)C2 (stereo not given in full) |
